In ChEMBL document CHEMBL4513216, “Probing the Open Global Health Chemical Diversity Library for Multistage-Active Starting Points for Next-Generation Antimalarials” (ACS Infect Dis, 2020) one finds cytotoxicity data, which are given here for 70 molecules.

Each structure is given as a SMILES string.

The data set is described as follows: Toxicity liver stage against HepG2, at 10uM. The class given is cell-based. The following applies: human, HepG2-A16-CD81EGFP cells; read-out: INHIBITION
Details: test concentration 10 uM, cell line HepG2-A16-CD81EGFP. Put shortly:
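Uninfected HepG2-A16-CD81EGFP cells, 3 × 10^3 per well, 1536-well, plated on prespotted compound at 10 μM final, parasite-free screening media added to match infected plates; puromycin 10 μM positive, DMSO 0.5% negative; run in parallel with 48 h PbLuc assay at 37 °C, 5% CO2; viability by CellTiter-Glo luminescence, normalized to controls.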
Turning to `COCCCNC(=O)NCc1cccn1Cc1ccccc1C`, the cytotoxicity at 10 µM was determined as 2.88%.
The result for `COc1ccc(NC(=O)CCNc2ncccn2)cn1` reads -48.4%.
For `Cc1cc(NCc2ccco2)nc2[nH]nc(N)c12`, the cytotoxicity at 10 µM is -43.6%.
The result for `Cc1nn(-c2ncccn2)c2c1C(c1cnn(C)c1)SCC(=O)N2` (stereo not given) reads -45%.
As to `O=C(NC1CCCc2c1[nH]c1ccc(F)cc21)c1n[nH]c2c1CCC2` (stereo not given), the cytotoxicity at 10 µM stood at 51.7%.
For `CN1C(=O)CC[C@@H]2[C@H]1CCN2S(=O)(=O)Cc1ccccc1` the value was -5.73%; for `CCn1nnc(NCc2cc(Br)cc(Br)c2OC)n1`, 13.3%.
Take `COc1ccc(C(=O)Nc2c(C(=O)N(C)C)nn(C)c2C)cc1`: the cytotoxicity at 10 µM was determined as 6.03%.
On to `Cc1cc2nc(O)c(O)nc2cc1S(=O)(=O)NC1CC1`, for which the cytotoxicity at 10 µM amounted to 9.43%.
For the molecule `Cc1cccc(C2(O)CCN(Cc3ccccc3N3CCCC3)CC2)c1`, the cytotoxicity at 10 µM was determined as 10.6%.
On to `CC(=O)Nc1nc(C2CCN(C(=O)c3cccnc3)CC2)cs1`, for which the cytotoxicity at 10 µM is -2.47%.
For `Cc1cc(C)cc(-c2ccc(CC3(C(=O)O)CCOCC3)cc2)c1`, the cytotoxicity at 10 µM was found to be 4.81%.
On to `CC(=O)N1CC(C)CN(C(=O)c2cnccn2)c2ccccc21` (stereo not given), for which the cytotoxicity at 10 µM turned out to be 3.82%.
For `N#Cc1cccc(NC(=O)N[C@H](CO)Cc2ccc(O)cc2)c1` the value was 0.597%.
Consider `COc1cc(Cl)ccc1CNC(=O)N(C)C(C)CS(C)(=O)=O` (stereo not given), for which the cytotoxicity at 10 µM was -50.1%.
On to `CCOc1ccc(Br)cc1S(=O)(=O)N(CC)Cc1ccc(N(C)C)cc1`, for which the cytotoxicity at 10 µM amounted to 14.1%.
For `CNC(=O)c1sccc1S(=O)(=O)Nc1ccc(C)cc1` the value was 11.4%.
Take `CCC(=O)Nc1ncn(Cc2cccnc2)n1`: the cytotoxicity at 10 µM is -11.3%.
`CN(Cc1cccc(C(N)=O)c1)c1ncc(C#N)cc1Cl`: the cytotoxicity at 10 µM was 8.36%.
With `C[C@H]1CN(C(=O)c2cccc(F)c2Cl)CCN1S(C)(=O)=O`, the cytotoxicity at 10 µM is -13.5%.
As to `CC(C)C1CN(C(=O)c2ccccc2)CCS1` (stereo not given), the cytotoxicity at 10 µM is 1.62%.
Regarding `CN(C)C(=O)Cc1nc(CN2CCCC2Cn2cncn2)cs1` (stereo not given), the cytotoxicity at 10 µM is 8.58%.
Consider `CCC(CNC1CCN(C(C)=O)CC1)Oc1cccc(C)c1` (stereo not given), for which the cytotoxicity at 10 µM came to 6.42%.
For the molecule `CC(NCc1cnc(C2CCC2)s1)c1ccc(-n2cncn2)cc1` (stereo not given), the cytotoxicity at 10 µM was 1.44%.
For `CC(=O)NCCCNCc1c(C)nn(CC(C)C)c1N(C)C`, the cytotoxicity at 10 µM was 6.47%.
As to `CCOCCN1CCCC1CS(N)(=O)=O` (stereo not given), the cytotoxicity at 10 µM was found to be 14.3%.
For the molecule `CC(O)(CNC(=O)c1cccnc1-n1cccn1)c1ccsc1` (stereo not given), the cytotoxicity at 10 µM was 2.38%.
On to `O=C(CCN1CCc2[nH]nc(C(F)(F)F)c2C1)Nc1ccccc1`, for which the cytotoxicity at 10 µM is -1.2%.
`CC1(C)CN(Cc2csc(CS(C)(=O)=O)n2)Cc2ccccc21`: the cytotoxicity at 10 µM is 6.38%.
`COCCN1CC[C@]2(CN(C(=O)c3ccc[nH]3)C[C@H]2C)C1=O`: the cytotoxicity at 10 µM was 2.53%.
Turning to `O=C(NCCN1CCCC1)c1cc2c(s1)CCN2c1ncccn1`, the cytotoxicity at 10 µM is -108%.
As to `Cc1csc(NC(=O)[C@@H]2C[C@H]3[C@H](CCN3S(C)(=O)=O)O2)n1`, the cytotoxicity at 10 µM is 1.64%.
`CN(C)C(=O)[C@H]1CCS(=O)(=O)[C@@H]2CN(c3ncccn3)C[C@H]12`: the cytotoxicity at 10 µM was -103%.
Regarding `CN(C)CC(=O)N1CCC2(CC1)COCCN(Cc1ccncc1)C2`, the cytotoxicity at 10 µM is -80.8%.
As for `CCc1ccccc1OC1CN(C(=O)c2ccnc(OC)c2)C1`, the cytotoxicity at 10 µM worked out at 32.8%.
With `Cc1n[nH]c(C)c1Sc1ccccc1NC(=O)N1CCN(C)CC1`, the cytotoxicity at 10 µM was -12.9%.
Consider `CC(C)(C)c1cn(C2CCN(C(=O)c3cnccn3)CC2)nn1`, for which the cytotoxicity at 10 µM came out at 14%.
Regarding `N[C@H]1CN(C(=O)c2ccc(Cl)cc2O)C[C@@H]1C1CC1`, the cytotoxicity at 10 µM was -44.7%.
As to `Cn1ncc2c1NC(=O)CC2c1cc2c(cc1Cl)OCO2` (stereo not given), the cytotoxicity at 10 µM is 55.6%.
Turning to `COc1nc2c(cc1C(=O)N1CC[C@H](CO)[C@@H](O)C1)CCC2`, the cytotoxicity at 10 µM is -42.4%.
With `CCOC(=O)CC(C)Nc1nc(C2CCCC2)nc2c1cnn2C` (stereo not given), the cytotoxicity at 10 µM was -43.1%.
`Cc1cnc(NCc2cnn(C)c2)nc1-c1cnn(C)c1`: the cytotoxicity at 10 µM came to 52.1%.
Regarding `CCc1ccc(CN(Cc2ccco2)C(C)C(C)C)nc1` (stereo not given), the cytotoxicity at 10 µM is -13.5%.
As to `Cc1nc(CC2CCN(Cc3ccc(CCC(C)(C)O)cc3)CC2)no1`, the cytotoxicity at 10 µM was -0.94%.
The result for `N#Cc1cnc(N2Cc3cnn(Cc4ccc(F)cc4)c3C2)nc1N` reads 4.84%; that for `O=C1N(CCO)CCCC12CCN(Cc1nnc(C3CC3)o1)C2` (stereo not given), 5.27%.
For the molecule `Cc1nc(CCNC(=O)CC2CCN(C(C)C)CC2)sc1Cl`, the cytotoxicity at 10 µM is -194%.
For `CCc1nnc(CNC2CCN(c3ncnc4c(C)csc34)CC2)s1`, the cytotoxicity at 10 µM came to 10.5%.
Regarding `CCc1ncc2c(n1)CN(C(=O)c1c(C)[nH]c3c1C(=O)CCC3)C2`, the cytotoxicity at 10 µM is -45.8%.
Regarding `Cc1nc(-n2cnnc2)ccc1-c1cccc2c1CCNC2`, the cytotoxicity at 10 µM came to 12.2%.
With `OC1(CN2CCCC2)CCCN(Cc2cnc(-c3ccco3)nc2)C1` (stereo not given), the cytotoxicity at 10 µM is -6.84%.
The result for `NCC1CCN(c2cnn(CCCn3cccn3)c(=O)c2)CC1` reads -52.8%; that for `CC(C)c1cc(N2CCC(NS(C)(=O)=O)CC2)n2nccc2n1`, 0.324%; that for `Cc1nn2c(N3CCC(C(N)=O)CC3)cc(-c3ccccc3)nc2c1C`, -2.83%.
`CC(=O)Nc1ncc(S(=O)(=O)N2CCC(C)CC2)s1`: the cytotoxicity at 10 µM came out at 14.8%.
As to `COc1ccccc1OCCCN(C)c1cc(C)nc(N)n1`, the cytotoxicity at 10 µM was 1.39%.
Regarding `CCCC(C)CN1CCC(n2cc(C3CCCC3)nn2)CC1` (stereo not given), the cytotoxicity at 10 µM worked out at 14.2%.
For `CSCc1ccc(C(=O)NCCCNc2ccc(C(F)(F)F)cn2)cc1` the value was 3.84%; for `CC(C)CCc1nc(CNCC2CCCN2c2cccnn2)cs1` (stereo not given), -10.7%.
For `COc1ccc(OCC(=O)NS(=O)(=O)c2ccc(Br)s2)cc1`, the cytotoxicity at 10 µM is -0.383%.
For `Cc1cc(S(=O)(=O)N2CCc3ccc(F)cc32)cc(C(=O)O)c1C` the value was 3.2%.
Regarding `CCn1cnnc1CNC(=O)N1CCC(C(=O)NC)CC1`, the cytotoxicity at 10 µM turned out to be 2.65%.
For the molecule `O[C@@]1(c2ccccn2)CC[C@H]2CN(Cc3cccc(Cl)c3Cl)C[C@H]21`, the cytotoxicity at 10 µM turned out to be 0.256%.
In the case of `O=C(NCCc1cccs1)[C@]12COC[C@H]1CN(C1CCOCC1)C2`, the cytotoxicity at 10 µM was -116%.
On to `Cc1nnc(N2CC[C@H]3C[C@@H](C(=O)NC4CCCC4)O[C@H]3C2)s1`, for which the cytotoxicity at 10 µM turned out to be 6.69%.
On to `O=C(NC1CC(F)(F)C1)[C@]12COC[C@H]1CN(Cc1ccccc1)C2`, for which the cytotoxicity at 10 µM is -108%.
Take `Cc1ccc(CN2CC[C@H]3OCC[C@@H](C(=O)N4CCCCO4)[C@@H]3C2)o1`: the cytotoxicity at 10 µM was determined as 3.54%.
On to `O=C(CC1CCCC1)N1C[C@@H]2CCN(c3cccnc3)C[C@@H]2C1`, for which the cytotoxicity at 10 µM was found to be 4.24%.
In the case of `O=C(Nc1cccnc1)C1Cc2nc(-c3ccsc3)sc2N1CC1CC1` (stereo not given), the cytotoxicity at 10 µM turned out to be 14.5%.
In the case of `COc1cccc(-c2cccc(CN3C[C@H]4CC[C@@H](C3)N(C)C4=O)c2)c1`, the cytotoxicity at 10 µM was 6.98%.
